FLuc inh counter – counter-screen for luciferase assay inhibitors: firefly luciferase inhibition. 200,000 tested, 1.5% active. AID 1006. inhibition, % at 10 µM. ATPLite firefly luciferase biochemical luminescence, 10 min. P08659;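 active = inhibition above about 50% when tested at 10 µM, limit read from the data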
Wee1 degr inh – human Wee1 degradation inhibition, primary screen. P30291. HeLa Luc-Wee1K328M stability, luciferase luminescence; 100% = proteasome inhibitor MG132 effect. reporter increase, % at 5 µM. 220,000 tested, 1.2% active. AID 1321;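 active = activation above the mean of all tested compounds plus 3 SD, set per screening run, cut at about 8.8% in these data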;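 also: cells exposed to compound for 20 h before luminescence read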
FLuc act counter – affects firefly luciferase, flagging false hits in luciferase stimulation screens; ATPlite luciferase biochemical, luminescence, 10 min; 0 = ATP-free wells, 1 = DMSO control; activation factor at 10 µM; 200,000 tested, under 10 active;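 active = luciferase activation factor, scaled between plate controls, of at least 2 with compound at 10 µM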
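System: luciferase plus luciferin reagent, cell-free; medium: PBS as buffer for the ATP substrate; dosing: test compounds dosed from 2 mM stocks in 100% DMSO; timing: 10 min post-reagent at room temperature; measured by: luminescence measurement of luciferase light output; evaluation: luciferase activation, seen as luminescence increase over controls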
TRAIL sens C8 – caspase-8 TRAIL sensitization. inhibition (viability loss, TRAIL sensitization), % at 10 µM. 360,000 tested, 1% active. NB7+C8 cells + TRAIL, ATPlite viability luminescence;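 active = compounds causing at least 50% loss of cell viability in the single-dose screen, relative to plate controls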
PPC-1+TRAIL kill – compounds killing PPC-1 cancer cells with TRAIL present (potentiator screen, no TRAIL-free arm) | AID 1443 | PPC-1 cells + TRAIL, ATPLite viability luminescence | 220,000 tested, 0.41% active | cell killing (% activity), % at 4 µM or 5 µM;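 active = cell killing above 50% in the first pass at 4 µM, then a duplicate retest at 5 µM averaging 50% or more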
PKD1 kinase inh – PKD1 (human) kinase inhibition. Q15139. PKD1 kinase fluorescence polarization assay. inhibition, % (no concentration beside the values). 200,000 tested, 0.056% active; in the data active = inhibition above about 50%
Target sequence (Q15139 whole entry, looked up): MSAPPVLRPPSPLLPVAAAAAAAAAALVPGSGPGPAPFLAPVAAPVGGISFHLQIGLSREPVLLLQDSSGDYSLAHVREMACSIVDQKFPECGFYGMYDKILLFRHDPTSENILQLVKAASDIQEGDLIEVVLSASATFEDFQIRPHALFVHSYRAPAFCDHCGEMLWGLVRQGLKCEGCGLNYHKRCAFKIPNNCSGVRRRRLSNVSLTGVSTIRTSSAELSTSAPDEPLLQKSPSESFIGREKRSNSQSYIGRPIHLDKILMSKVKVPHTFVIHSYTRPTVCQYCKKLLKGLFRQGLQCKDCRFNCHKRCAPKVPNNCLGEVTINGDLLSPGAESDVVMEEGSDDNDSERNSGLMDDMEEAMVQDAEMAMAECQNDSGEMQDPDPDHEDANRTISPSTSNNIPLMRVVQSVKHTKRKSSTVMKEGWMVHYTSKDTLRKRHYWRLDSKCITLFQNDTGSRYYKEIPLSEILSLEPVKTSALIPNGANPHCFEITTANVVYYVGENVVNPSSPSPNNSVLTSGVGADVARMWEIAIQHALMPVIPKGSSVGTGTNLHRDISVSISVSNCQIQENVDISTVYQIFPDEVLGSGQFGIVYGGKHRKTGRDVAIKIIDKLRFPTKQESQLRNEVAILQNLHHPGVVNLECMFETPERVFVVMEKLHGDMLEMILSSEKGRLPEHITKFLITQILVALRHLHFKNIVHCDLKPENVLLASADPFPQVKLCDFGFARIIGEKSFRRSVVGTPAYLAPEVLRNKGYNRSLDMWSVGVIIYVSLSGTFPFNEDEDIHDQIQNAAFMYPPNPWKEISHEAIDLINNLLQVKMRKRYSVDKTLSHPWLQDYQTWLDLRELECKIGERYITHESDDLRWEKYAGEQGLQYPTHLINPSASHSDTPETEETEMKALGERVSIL
Numbers stand for hits; – = inactive; · = no result given. This is a sample that favours compounds with a hit; in the whole collection about 2.2% have one here.

SMILES	FLuc inh counter	Wee1 degr inh	FLuc act counter	TRAIL sens C8	PPC-1+TRAIL kill	PKD1 kinase inh
Cc1cccc(C(=O)O/N=C2\CCCc3ccccc32)c1	81	–	–	–	–	–
CC(C)N1C(=O)c2ccccc2N(Cc2ccccc2)S1(=O)=O	·	10	·	–	–	·
CC(=O)c1cccc(NS(=O)(=O)N2CCOCC2)c1	·	·	·	–	·	·
Cn1c(=O)[nH]c(=O)c2c1nc(N1CCCC1)n2CCSc1nc2ccccc2[nH]1	–	–	–	·	–	–
CN(C)c1ccc(-c2cc3ccccc3c(=O)o2)cc1	·	·	·	57	·	·
CCc1c(C)nn(C(=O)/C(C#N)=C\N(C)C)c1C	–	–	–	–	–	–
Cc1ccc(C(=O)/C=C\C(=O)c2ccc(C)cc2)cc1	–	–	–	–	–	–
Cn1c(CC(=O)Nc2ccccc2F)nnc1SCC(=O)NC1=NCCS1	·	·	·	–	·	·
CCC(=O)NC(c1ccc(C)cc1)c1cc([N+](=O)[O-])c2cccnc2c1O (configuration not stated)	–	–	–	54	–	–
CCCCCCC[N+](CC)(CC)CCCCc1ccc(Cl)cc1	·	·	·	57	·	·
Nc1ccc2nc3c(=O)n(CCc4ccccc4)c(=O)[nH]c3nc2c1	·	–	·	–	–	·
CCN(CC)c1ccc(C=Nc2ccccc2C)c(O)c1	53	–	–	–	–	–
CC(=O)N(C)c1ccc(NC(=O)Nc2ccccc2C)cc1	54.5	–	–	–	–	–
O=Cc1ccc(-c2ccc([N+](=O)[O-])cc2Cl)o1	–	–	–	–	–	–
Cc1ccc(/C=N/NC(=O)Cn2nc(C)c([N+](=O)[O-])c2C)o1	·	9.6	·	–	–	·
Cc1nn(-c2ccccc2)c(C)c1/C=N/NC(=O)c1cc(C23CC4CC(CC(C4)C2)C3)[nH]n1	–	–	–	64	–	–
NS(=O)(=O)c1ccc(N/C=C\C(=O)c2ccc(F)cc2)cc1	–	–	–	–	–	–
CN(C)CCNC(=O)C1CCN(S(=O)(=O)c2ccc3ccccc3c2)CC1	·	·	·	–	·	·
CCOc1ccc(NC(=O)Nc2cccnc2)cc1	77	–	–	58	–	–
CCOc1ccc(N2C(=O)CC(N3CCN(c4ccccc4F)CC3)C2=O)cc1 (configuration not stated)	–	14.0	–	–	–	–
c1ccc(-c2noc(-c3ccc4ccccc4c3)n2)nc1	96	–	–	87	–	–
Cc1ccc(S(=O)(=O)N2CCOCC2)cc1NC(=O)CN(C)C1CCS(=O)(=O)C1 (configuration not stated)	·	9.0	·	–	–	·
Clc1ccc(OCc2cn3ccccc3n2)c2ncccc12	–	9.9	–	–	–	–
CC(C)C(=O)Nc1ccc(-c2nc3ncccc3o2)cc1	·	·	·	–	·	·
OC(c1ccccc1)(c1ccccc1)C1CCN(CCCOc2cccc(OC(F)(F)F)c2)CC1	·	·	·	–	·	·
SMILES	FLuc inh counter	Wee1 degr inh	FLuc act counter	TRAIL sens C8	PPC-1+TRAIL kill	PKD1 kinase inh
COc1ccc(-c2cc(-c3ccc(OC)cc3)c(C#N)c(SC)n2)cc1	–	–	–	–	–	–
CC(=O)Nc1ccc(CNc2nc(NC(C)C)nc3cc(-c4ccccc4)sc23)cc1	·	·	·	–	·	·
Cc1cccc(Cn2c(=O)n(Cc3ccco3)c(=O)c3ccccc32)c1	–	10.2	–	–	–	–
C=CCN1c2ccccc2C(=O)C(C)S1(=O)=O (configuration not stated)	·	·	·	–	·	·
Cn1c(-c2ccccc2F)cc2onc(-c3ccccc3)c2c1=O	·	·	·	63	·	·
CS(=O)(=O)c1cnc2c(-c3ccc(F)cc3)cnn2c1N	–	–	–	–	–	–
Cc1onc(-c2c(F)cccc2Cl)c1C(=O)NC(C)c1ccccc1 (configuration not stated)	·	·	·	–	·	·
FC(F)(F)Oc1ccc(Nc2nc3ccccc3o2)cc1	–	–	–	–	–	–
CCOC(=O)c1cccc(NC(=O)c2ccc(NC(=O)c3ccco3)cc2)c1	·	·	·	–	·	·
CC1(C)CC(=O)C2=C(C1)NC1=C(C(=O)c3ccccc31)C2c1cc([N+](=O)[O-])ccc1O (configuration not stated)	·	–	·	–	–	·
O=C(/C=C/c1cccs1)N1CCc2ccccc21	92.0	–	–	55.5	58.4	–
CC(C)C(=O)NC(=S)Nc1ccccc1N1CCN(C(=O)c2ccccc2)CC1	–	10.4	–	–	–	–
CCOC(=O)c1ccc(N/C=C\C(=O)c2cccc(OC)c2)cc1	–	–	–	–	–	–
CN(C)S(=O)(=O)c1ccc(C(=O)Nc2nnc(SCC(=O)NCC3CCCO3)s2)cc1 (configuration not stated)	·	·	·	55.3	·	·
CN(C)c1ccc(/C=N/n2ncc3ccccc32)cc1	59.7	–	–	51.2	–	–
Cc1cc(C)n2nc(C(=O)Nc3ccc4c(c3)OCCO4)nc2n1	·	·	·	50.8	·	·
CC(=O)C1=C(O)C(=O)N(c2ccc(O)cc2)C1c1ccc([N+](=O)[O-])cc1 (configuration not stated)	–	9.3	–	–	·	–
CCOC(=O)[C@]12CCC=C1N(Cc1ccc(Cl)cc1Cl)C(=O)[C@H](CC(=O)NCC13CC4CC(CC(C4)C1)C3)C2	·	·	·	–	·	·
CCOc1ccc(N2C(=O)CC(N3CCN(c4ccccc4OC)CC3)C2=O)cc1 (configuration not stated)	·	·	·	–	·	·
Oc1ccc(Cl)cc1C1=NNC(c2cccs2)C1 (configuration not stated)	·	–	·	–	–	·
CCN(CC)C(=S)SC1=CCS(=O)(=O)C1	–	10	–	–	–	–
Cc1ccc(C(=O)Oc2ccc(C(=O)COC(=O)c3cnccn3)cc2)cc1	–	–	–	50.6	–	–
Cc1ccc(/C=C/c2nc3ccccc3[nH]2)o1	85.7	–	–	–	–	–
O=[n+]1cc(-c2ccc(Cl)cc2)n([O-])c2c1CCC2	·	–	·	–	–	·
COc1ccc(C(=O)Nc2ccccc2C(=O)N/N=C/c2cccc3ccccc23)cc1	97	–	–	95	90	–
SMILES	FLuc inh counter	Wee1 degr inh	FLuc act counter	TRAIL sens C8	PPC-1+TRAIL kill	PKD1 kinase inh
Cn1cc(CN2CCCC(CO)(Cc3ccccc3)C2)cn1 (configuration not stated)	–	–	–	–	–	–
N#C/C(N=Nc1ccccc1O)=N\Nc1ccccc1O	·	·	·	54	·	·
O=C(Nc1ccc2c(c1)OCO2)c1ccc(Br)s1	60.9	–	–	–	–	–
Cc1nc2c(-c3ccc(F)cc3)cnn2c(N)c1-c1ccc(F)cc1	·	·	·	53	·	·
N#Cc1ccc(OS(=O)(=O)c2ccc(-c3ccon3)s2)cc1	·	·	·	–	·	·
COCCNC(=O)CN(c1ccc(F)cc1)S(=O)(=O)c1ccc2c(c1)OCCO2	·	·	·	–	·	·
Cc1ccc2sc(NNC(=O)c3cc(=O)c4ccccc4o3)nc2c1C	–	–	–	–	–	–
Cc1cccn2cc(-c3ccc(F)cc3)cc12	–	–	–	–	–	–
Cc1onc(-c2ccccc2)c1C(=O)N1CCN(c2ccc([N+](=O)[O-])cc2)CC1	·	·	·	–	·	·
Cc1cc2ncc(-c3cccs3)nc2cc1C	·	·	·	69.1	·	·
COc1ccc(C(=O)NCc2nnc(SCC(=O)NCc3ccco3)o2)cc1OC	·	·	·	–	·	·
CCCN=C(C)C1=C(O)c2ccccc2C1=O	–	9.1	–	–	–	–

Screens from PubChem.
